For 37 sequences, folding enthalpy and Tm results are on record in the array DNA melting data of Ke et al. (doi:10.1101/2024.01.08.574731).

The nature of series [1]: folding enthalpy; higher = less favourable; fluorescence melt of hairpins on a sequencing array, two-state fit. Conditions: sodium 0.088 M. In a few lines:
(§1)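 Two-state fits, bootstrapped, provided melting temperature and folding enthalpy from Cy3 fluorescence normalised to pre-quench Cy3 and to control constructs. Library hairpins with annealed Cy3 and quencher oligos were imaged on a sequenced MiSeq flow cell in 50 mM Na-HEPES pH 8.0, 25 mM NaCl, at 2.5 °C intervals up to 60 °C. Four replicates were combined with inverse-variance weighting. A 9.35 °C upward shift was applied to fitted temperatures to match UV melts.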

Series [2] in a line: melting temperature; fluorescence melt of hairpins on a sequencing array, two-state fit, raised by 9.35 °C to match UV melts. Conditions: sodium 0.088 M. The method, boiled down:
as §1

For GGTCCACCGAAAGGTACC (((..(((....)))))), in series [1], the folding enthalpy was -11.9 kcal/mol. In addition, in series [2], the Tm was 29.2 °C.
As to GGTCCACGAAAGTGCACC (((.(((....))).))), the folding enthalpy in series [1] was -25.9 kcal/mol. Moreover, in series [2], the Tm amounted to 44.5 °C.
With GGTCCAGGAAACTGAACC (((.(((....))).))), the folding enthalpy in series [1] is -34.6 kcal/mol. The Tm in series [2] amounted to 40 °C.
Take GGTCCCGAAAGGGGAACC ((((((....)))..))): in series [1], the folding enthalpy was -17.2 kcal/mol. In addition, the Tm in series [2] amounted to 48.5 °C.
For the sequence GGTCCCGAAAGGGGCACC ((((((....)))..))), the folding enthalpy in series [1] was -11.3 kcal/mol. Besides, the Tm in series [2] came to 50.7 °C.
Turning to GGTCCCGAAAGGGTTACC ((((((....)))..))), the folding enthalpy in series [1] was -15.4 kcal/mol. In addition, the Tm in series [2] was 39.6 °C.
On to GGTCCCGGAAACAGGACC (((((.(....).))))), for which the folding enthalpy in series [1] is -28.6 kcal/mol. For the same sequence, the Tm in series [2] amounted to 49.7 °C.
For GGTCCGCCGAAAGGCACC (((..(((....)))))), the folding enthalpy in series [1] was -8.71 kcal/mol. In series [2], the Tm was found to be 28.3 °C.
The matching figures for GGTCCGCGAAAGCGTACC (((.(((....))).))): -27.2 kcal/mol and 54.1 °C.
The matching figures for GGTCCTCGAAAGAGAACC (((.(((....))).))): -32.2 kcal/mol and 46.8 °C.
Take GGTCCTGGAAACAAGACC ((((.((....)).)))): in series [1], the folding enthalpy is -32.1 kcal/mol. The Tm in series [2] is 36.2 °C.
The matching figures for GGTCCTGGAAACAGAACC (((.(((....))).))): -29.7 kcal/mol and 38.9 °C.
On to GGTCCTGGAAACAGGATC (.(((((....))))).), for which, in series [1], the folding enthalpy is -31.8 kcal/mol. The Tm in series [2] is 51 °C.
For GGTCGAACGAAAGTTACC (((..(((....)))))), in that order: -11.7 kcal/mol and 26.6 °C.
For the sequence GGTCGACGAAAGTCAACC (((.(((....))).))), in series [1], the folding enthalpy was -32.2 kcal/mol. Further, in series [2], the Tm came out at 49.9 °C.
On to GGTCGACGAAAGTCTACC (((.(((....))).))), for which the folding enthalpy in series [1] is -34.7 kcal/mol. Also, the Tm in series [2] is 49.8 °C.
Regarding GGTCGAGGAAACTCGGTC (..((((....))))..), the folding enthalpy in series [1] was -16.2 kcal/mol. The Tm in series [2] worked out at 38.4 °C.
Regarding GGTCGCCGAAAGGCCACC (((.(((....))).))), in series [1], the folding enthalpy was -15.7 kcal/mol. Besides, in series [2], the Tm came out at 48.1 °C.
On to GGTCGCGAAAGCGCCACC ((((((....)))..))), for which the folding enthalpy in series [1] is -11.2 kcal/mol. In series [2], the Tm came out at 47.8 °C.
On to GGTCGCGAAAGCGGAACC ((((((....)))..))), for which, in series [1], the folding enthalpy is -15.3 kcal/mol. The Tm in series [2] stood at 47.8 °C.
As for GGTCGCGAAAGCGTTACC ((((((....)))..))), the folding enthalpy in series [1] was -14.6 kcal/mol. Further, the Tm in series [2] is 41.4 °C.
Take GGTCGCTCGAAAGAGACC (((..(((....)))))): in series [1], the folding enthalpy is -20.6 kcal/mol. The Tm in series [2] was found to be 49.1 °C.
The matching figures for GGTCGGCCGAAAGGCACC (((..(((....)))))): -10.9 kcal/mol and 34.7 °C.
GGTCGGCGAAAGCCACC (((.(((....)))))): the folding enthalpy in series [1] was -14.8 kcal/mol. In addition, the Tm in series [2] is 55.3 °C.
As to GGTCGGGCGAAAGCCACC (((..(((....)))))), in series [1], the folding enthalpy was -11.9 kcal/mol. In addition, the Tm in series [2] was determined as 34 °C.
As to GGTCGGGGAAACCCGATC (.(((((....))))).), the folding enthalpy in series [1] is -32 kcal/mol. Also, the Tm in series [2] is 56.7 °C.
The matching figures for GGTCGGGGAAACCTGGCC ((.(.((....)).).)): -28.7 kcal/mol and 48.4 °C.
GGTCGGTCGAAAGACACC (((..(((....)))))): the folding enthalpy in series [1] was -13.4 kcal/mol. Also, the Tm in series [2] is 33.4 °C.
Turning to GGTCGTCCGAAAGGAACC (((..(((....)))))), the folding enthalpy in series [1] was -9.14 kcal/mol. The Tm in series [2] was determined as 26.3 °C.
On to GGTCGTCGAAAGACCACC (((.(((....))).))), for which the folding enthalpy in series [1] was -19.8 kcal/mol. In series [2], the Tm came out at 45.9 °C.
Turning to GGTCGTCGAAAGACTACC (((.(((....))).))), the folding enthalpy in series [1] is -30.6 kcal/mol. For the same sequence, the Tm in series [2] was determined as 48.6 °C.
Turning to GGTCGTGAAAACGACC ((((((....)))))), the folding enthalpy in series [1] was -34.3 kcal/mol. In addition, the Tm in series [2] amounted to 69.2 °C.
The matching figures for GGTCGTGGAAACGCGATC (.(((.(....).))).): -26.9 kcal/mol and 43.8 °C.
The matching figures for GGTCTAGAAATAGACC ((((((....)))))): -38.1 kcal/mol and 51.8 °C.
The matching figures for GGTCTCCGAAAGGACACC (((.(((....))).))): -24.5 kcal/mol and 42.1 °C.
GGTCTCCGAAAGGATACC (((.(((....))).))): in series [1], the folding enthalpy is -26.8 kcal/mol. The Tm in series [2] came out at 48.1 °C.
GGTCTCGAAAGAGAGACC ((((((....)))..))): in series [1], the folding enthalpy was -29.6 kcal/mol. For the same sequence, in series [2], the Tm was determined as 54.9 °C.
